Screening results from PubChem BioAssay.
T cruzi inh: inhibitors of intracellular T. cruzi growth, primary screen, luminescence, NIH3T3 host cells; inhibition, % (test concentration not listed); 1.4% of 300,000 active; T. cruzi beta-gal in NIH3T3, 90 h;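 active means mean inhibition across valid replicates above about 55%, limit read from the data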;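 further: signal also drops with host cell toxicity which is not excluded here; higher percent means less beta-gal luminescence so fewer parasites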
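assay system = mouse NIH/3T3 fibroblasts infected with β-gal-expressing T. cruzi Tulahuen C4 | input = 5,000 NIH/3T3 host cells per well | buffer or medium = DMEM plus 2% FBS | timing = 3 h host attachment, then at least 90 h co-culture | measured by = GalScreen luminescence, 60 min | evaluation = luminescence reflecting intracellular parasite burden, expressed as percent inhibition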
HSF-1 act: HSF-1 activators, primary screen, NIH3T3-HGL cells, MG132 stress, luminescence, single point; 1.7% of 300,000 active; AID 504408, 2011; activation, % at 9 µM; NIH3T3-HGL HSF-1 luciferase reporter, 8 h; 100% = twice DMSO control signal;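 active means mean replicate activation of at least 50% with a set share of replicates each reaching 50%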
L major viab: Leishmania major promastigote growth inhibition, primary screen; Leishmania major promastigotes, resazurin fluorescence viability; inhibition, % at 10 µM; 9% of 200,000 active; in the data active means inhibition above about 50%;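 further: promastigotes grown with compound for 44 hours at 28 °C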
Hsp70 activator: Hsp70 transcriptional activators, primary screen, cell-based, HeLa, Hsp70 promoter luciferase, luminescence, 10 µM; AID 1203, 2008; activation, % at 10 µM; HeLa Hsp70 promoter luciferase reporter; scaled: vehicle 0, proteasome-inhibitor control 100%; 0.04% of 200,000 active;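 active means activation above the mean across all tested compounds plus 3 SD, cutoff set per campaign, cut at about 5.5% in these data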
HSF1 inh: HSF1 inhibitors in luciferase reporter cells, primary screen, cell-based, NIH3T3, luminescence; activity change, negative = inhibition, % at 7.5 µM (by protocol); 0.77% of 300,000 active; NIH3T3-HGL HSE-luciferase, MG132-induced, luminescence 8 h; stronger effect = lower value;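 active means more than half of replicate wells show activity change below -50%, luminescence cut by over half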;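 further: luciferase reports HSF-1 transcriptional activity via heat shock element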
Lmaj promast 1uM: Leishmania major promastigote growth inhibition, confirmation, 1 µM repeat of primary hits. inhibition, % at 1 µM. AID 1258, 2008. 13% of 1,100 active. L. major promastigote growth, resazurin fluorescence, 48 h. shares compounds with L major viab;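 active means inhibition above about 50% in both repeat tests, limit read from the data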
Hsp70 act dose: Hsp70 transcriptional activators, dose response, cell-based, HeLa, Hsp70 promoter luciferase, luminescence, triplicate; shares compounds with Hsp70 activator; HeLa hsp70.1pr-luc reporter; calls only at 99 µM; 10% of 70 active; AID 1252, 2008;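 active means over 50% activation at some tested dose; inactive means under 50% activation at every tested dose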
Hits are given with their value. This excerpt belongs to a sample that is enriched for hits.

What do the screens show for `O=C1N(c2ccc(Cl)cc2)C(c2cccnc2)N2CCCN12` (stereo unspecified)?
T cruzi inh: inactive; HSF-1 act: inactive; L major viab: 69.4; Hsp70 activator: inactive; HSF1 inh: inactive; Lmaj promast 1uM: inactive

How did COC(=O)C[C@]1(C(=O)OC)CN(C#N)N(c2ccc(Cl)cc2)C12c1ccccc1-c1ccccc12 do in these assays?
T cruzi inh: inactive; HSF-1 act: inactive; L major viab: 100.4; Hsp70 activator: 12.3; HSF1 inh: -94.2; Hsp70 act dose: inactive

How did C=C1C2C[C@H](O)C(C)(C)[C@@]2(O)[C@H](O)C[C@]23C[C@@](C)(O)[C@H](CC[C@H]12)[C@H]3OC(C)=O (stereo partly specified) do in these assays?
T cruzi inh: inactive; HSF-1 act: inactive; L major viab: inactive; Hsp70 activator: inactive; HSF1 inh: inactive

What do the screens show for `Cc1cccc(N=Cc2c(O)n(-c3ccccc3C)c(=O)[nH]c2=O)c1`?
T cruzi inh: inactive; L major viab: inactive; Hsp70 activator: inactive

How did O=C(c1ccc(-c2ccccc2)c(F)c1)C1CCCN(CCO)C1 (stereo unspecified) do in these assays?
T cruzi inh: inactive; HSF-1 act: inactive; L major viab: 99.3; Hsp70 activator: inactive; HSF1 inh: inactive; Lmaj promast 1uM: 63.1

How did c1ccc2c(c1)[nH]c1cnccc12 do in these assays?
T cruzi inh: inactive; HSF-1 act: inactive; L major viab: inactive; Hsp70 activator: inactive; HSF1 inh: inactive

How did CN1C2CCC1/C(=C/c1ccccn1)C(=O)/C2=C\c1ccccn1 do in these assays?
L major viab: 100.5; Hsp70 activator: 18.3; Hsp70 act dose: active

What do the screens show for `Cc1cc(OCC(=O)NCc2ccc(S(N)(=O)=O)cc2)c2c3c(c(=O)oc2c1)CCC3`?
T cruzi inh: inactive; HSF-1 act: inactive; HSF1 inh: inactive

Results for BrCC1C[n+]2c(SCc3ccccc3)nc3sc4c(c3c2O1)CCCC4 (stereo unspecified) ?
T cruzi inh: inactive; HSF-1 act: inactive; HSF1 inh: inactive

What do the screens show for `FC(F)(F)c1ccc2c(c1)N(CCCN1CCN(CCCl)CC1)c1ccccc1S2`?
T cruzi inh: inactive; HSF-1 act: inactive; L major viab: 100.4; Hsp70 activator: inactive; HSF1 inh: inactive; Lmaj promast 1uM: inactive
